The source of these data is ChEMBL document CHEMBL1148714, “Design, synthesis, and in vivo SAR of a novel series of pyrazolines as potent selective androgen receptor modulators” (2007).

Molecules are shown by their SMILES.

For test [1], the system named is Rattus norvegicus. Description: Stimulation of prostate weight in castrated immature Sprague-Dawley rat at 2 mg/day, po after 5 days. The class given is functional, Prostate gland. In short, it runs like this: (§1)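 Immature (~50 g) castrated male Sprague Dawley rats dosed once daily for 5 days. Test article given p.o. at 2 mg/day in 20% cyclodextrin; testosterone propionate reference given at 1 mg/day s.c. in sesame oil. Ventral prostate and levator ani wet weights taken on day 6, adjusted to body weight. % stimulation uses vehicle = 0% and testosterone = 100%. n = 3/group.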

Test [2] concerns Rattus norvegicus. Description: Stimulation of levator ani muscle weight in castrated immature Sprague-Dawley rat at 2 mg/day, po after 5 days. The format is functional. Put shortly: as §1
The species named for test [3] is Rattus norvegicus. Nature of the test: Stimulation of levator ani muscle weight in castrated immature Sprague-Dawley rat. The class given is functional. In short, it runs like this:
(§2)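 Immature (~50 g) castrated male Sprague Dawley rats given oral doses once daily at 0.1, 0.3, 1, 3 mg/day. Ventral prostate and levator ani wet weights adjusted to body weight. % stimulation uses vehicle = 0% and testosterone-treated (1 mg/day) group = 100%; ED50 derived from the four-point dose series. n = 3/group.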

For test [4], the species on record is Rattus norvegicus. Nature of the test: Inhibition of prostate weight in castrated immature male Sprague-Dawley rat at 2 mg/day relative to control. The class given is functional, Prostate gland. Put shortly:
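Immature (~50 g) castrated male Sprague Dawley rats; test article orally at 2 mg/day once daily for 5 days, with testosterone propionate 0.1 mg/day s.c. in sesame oil. Ventral prostate wet weight taken on day 6 after CO2 euthanasia, adjusted to body weight. Inhibition given as % of testosterone-enhanced weight, vehicle group = 100% and testosterone-alone group = 0%. n = 3/group.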

For test [5], the species on record is Rattus norvegicus. Nature of the test: Stimulation of prostate weight in castrated immature Sprague-Dawley rat. The format is functional, Prostate gland. In short, it runs like this: as §2

For `CC(=O)Nc1cccc(C2=NNC(C)(C(=O)Nc3ccc(C#N)c(C(F)(F)F)c3)C2)c1` (centres undefined), the Activity in the test on Rattus norvegicus [1] and in the test on Rattus norvegicus [2] was below 10% throughout.
In the case of `CCC1=NNC(C)(C(=O)Nc2ccc(C#N)c(C(F)(F)F)c2)C1` (centres undefined), the Activity in the test on Rattus norvegicus [1] and with Rattus norvegicus [2] was below 10% in each case.
As to `CCO/C(=N\c1ccc(C#N)c(C(F)(F)F)c1)C1(C)CC(C(F)(F)F)=NN1` (centres undefined), the Activity in the test on Rattus norvegicus [1] was 22%; with Rattus norvegicus [2], 75%. For the same compound, the ED50 in the test listed under Rattus norvegicus [3] was determined as 0.25 mg/day.
Take `CC1(C(=O)Nc2ccc([N+](=O)[O-])c(C(F)(F)F)c2)CC(C(F)(F)F)=NN1` (centres undefined): the values for the Activity in the test with Rattus norvegicus [1] and in the test with Rattus norvegicus [2] were 38% and 21%, respectively.
The like results for `CCc1cc(C#N)c(C(F)(F)F)cc1NC(=O)C1(C)CC(C(F)(F)F)=NN1` (centres undefined) were, in that order, below 10% and below 10%.
For `CC1(C(=O)Nc2ccc(C#N)c(C(F)(F)F)c2)CC(C(F)(F)F)=NN1C(=O)C(F)(F)F` (centres undefined), the Activity in the test on Rattus norvegicus [1] turned out to be 30%; in the test with Rattus norvegicus [2] it was 70%.
In the case of `CC1(C(=O)Nc2ccc(C#N)c(C(F)(F)F)c2)CC=NN1` (centres undefined), the Activity in the test on Rattus norvegicus [1] and in the test with Rattus norvegicus [2] was below 10% in each case.
For the compound `CC1(C(=O)Nc2ccc(C#N)c(C(F)(F)F)c2)CC(c2ccc(F)cc2)=NN1` (centres undefined), the Activity amounted to 20% with Rattus norvegicus [1] and 44% in the test with Rattus norvegicus [2].
With `CCCC1(C(=O)Nc2ccc(C#N)c(C(F)(F)F)c2)CC(C(F)(F)F)=NN1` (centres undefined), the Activity is recorded as below 10% with Rattus norvegicus [1] and 18% in the test with Rattus norvegicus [2].
Consider `CC1(C(=O)Nc2ccc([N+](=O)[O-])c(C(F)(F)F)c2)CC(c2ccc(NC(=O)C(F)(F)F)cc2)=NN1` (centres undefined), for which the values for the Activity with Rattus norvegicus [1] and in the test with Rattus norvegicus [2] were 10% and 21%, respectively.
For `CN1N=C(C(F)(F)F)CC1(C)C(=O)Nc1ccc(C#N)c(C(F)(F)F)c1` (centres undefined), the results for the Activity in the test with Rattus norvegicus [1] and in the test with Rattus norvegicus [2] were below 10% and 44%, respectively.
In the same order, the values of `CC1=NNC(C(=O)Nc2ccc(C#N)c(C(F)(F)F)c2)(C(F)(F)F)C1` (centres undefined) are 46% and 64%.
Take `CC1(C(=O)Nc2ccc(C#N)c(C(F)(F)F)c2)CC(C(F)(F)C(F)(F)F)=NN1` (centres undefined): the Activity is on record as below 10% with Rattus norvegicus [1] and 15% with Rattus norvegicus [2].
The like results for `CC1(C(=O)Nc2ccc(Cl)c(Cl)c2)CC(C(F)(F)F)=NN1` (centres undefined) were, in that order, 10% and below 10%.
The like results for `CC(C)C1=NNC(C)(C(=O)Nc2ccc(C#N)c(C(F)(F)F)c2)C1` (centres undefined) were, in that order, below 10% and below 10%.
Turning to `CC1(C(=O)Nc2ccc(Cl)c(C(F)(F)F)c2)CC(C(F)(F)F)=NN1` (centres undefined), the Activity in the test on Rattus norvegicus [1] is below 10%; with Rattus norvegicus [2], 15%.
As to `CC1(C(=O)Nc2ccc(C#N)c(C(F)(F)F)c2)CC(c2ccc(F)cc2)=NO1` (centres undefined), the Activity in the test on Rattus norvegicus [1] and in the test with Rattus norvegicus [2] was below 10% throughout.
As to `CCN1N=C(C(F)(F)F)C[C@@]1(C)C(=O)Nc1ccc(C#N)c(C(F)(F)F)c1`, the Inhibition – broadly, the percentage by which the read-out fell short of the control – in the test listed under Rattus norvegicus [4] came to 18%. Moreover, the figures for the ED50 in the test listed under Rattus norvegicus [5] and in the test filed under Rattus norvegicus [3] were 2.2 mg/day and 0.12 mg/day, respectively.
Consider `CCO/C(=N\c1ccc(C#N)c(C(F)(F)F)c1)[C@@]1(C)CC(C(F)(F)F)=NN1`, for which the Inhibition in the test listed under Rattus norvegicus [4] is recorded as below 10%. The values for the ED50 in the test filed under Rattus norvegicus [5] and in the test listed under Rattus norvegicus [3] were 0.16 mg/day and 0.1 mg/day, respectively.
`CC1=NNC(C)(C(=O)Nc2ccc(C#N)c(C(F)(F)F)c2)C1` (centres undefined): the Activity in the test on Rattus norvegicus [1] is recorded as 29%; in the test with Rattus norvegicus [2] it was 62%.
On to `CC1(C(=O)Nc2cc(C(F)(F)F)c(C#N)cc2Cl)CC(C(F)(F)F)=NN1` (centres undefined), for which the values for the Activity with Rattus norvegicus [1] and in the test with Rattus norvegicus [2] were 15% and 57%, respectively.
With `CC(=O)Nc1ccc(C2=NN(C)C(C)(C(=O)Nc3ccc(C#N)c(C(F)(F)F)c3)C2)cc1` (centres undefined), the Activity with Rattus norvegicus [1] and in the test with Rattus norvegicus [2] was below 10% in each case.
Regarding `CC1(C(=O)Nc2cc(C(F)(F)F)c(C#N)cc2I)CC(C(F)(F)F)=NN1` (centres undefined), the Activity in the test on Rattus norvegicus [1] stood at 47%; with Rattus norvegicus [2], 86%.
In the same order, the values of `CC1(C(=O)Nc2ccc(Br)c(C(F)(F)F)c2)CC(C(F)(F)F)=NN1` (centres undefined) are 12% and 41%.
Regarding `CC(=O)Nc1ccc(C2=NNC(C)(C(=O)Nc3ccc(C#N)c(C#N)c3)C2)cc1` (centres undefined), the Activity with Rattus norvegicus [1] and with Rattus norvegicus [2] was below 10% each time.
On to `CC(=O)Nc1ccc(C2=NNC(C)(C(=O)Nc3ccc([N+](=O)[O-])c(C(F)(F)F)c3)C2)cc1` (centres undefined), for which the Activity stood at 15% in the test on Rattus norvegicus [1] and 35% in the test with Rattus norvegicus [2].
The like results for `CC1(C(=O)Nc2cc(C(F)(F)F)c(C#N)cc2C#N)CC(C(F)(F)F)=NN1` (centres undefined) were, in that order, below 10% and below 10%.
Regarding `CO/C(=N\c1ccc(C#N)c(C(F)(F)F)c1)C1(C)CC(C(F)(F)F)=NN1` (centres undefined), the Activity in the test with Rattus norvegicus [1] was 30%; in the test with Rattus norvegicus [2] it was 86%.
On to `CC1=NOC(C)(C(=O)Nc2ccc(C#N)c(C(F)(F)F)c2)C1` (centres undefined), for which the Activity in the test on Rattus norvegicus [1] and in the test with Rattus norvegicus [2] was below 10% each time.
With `CCSc1cc(C#N)c(C(F)(F)F)cc1NC(=O)C1(C)CC(C(F)(F)F)=NN1` (centres undefined), the Activity in the test with Rattus norvegicus [1] was below 10%; in the test on Rattus norvegicus [2], 42%.
Regarding `CCN1N=C(C(F)(F)F)CC1(C)C(=O)Nc1ccc(C#N)c(C(F)(F)F)c1` (centres undefined), the Activity in the test with Rattus norvegicus [1] was 47%; in the test with Rattus norvegicus [2] it was 95%.
Regarding `CCOC(=O)C1=NNC(C)(C(=O)Nc2ccc([N+](=O)[O-])c(C(F)(F)F)c2)C1` (centres undefined), the Activity in the test with Rattus norvegicus [1] and in the test on Rattus norvegicus [2] was below 10% in each case.
Take `COc1cc(C#N)c(C(F)(F)F)cc1NC(=O)C1(C)CC(C(F)(F)F)=NN1` (centres undefined): the Activity was found to be 18% with Rattus norvegicus [1] and 52% with Rattus norvegicus [2].
As for `CC1(C(=O)Nc2ccc(C#N)c(C(F)(F)F)c2)CC(CC(F)(F)F)=NN1` (centres undefined), the Activity is listed as below 10% with Rattus norvegicus [1] and 10% in the test on Rattus norvegicus [2].
For `CC1(C(=O)Nc2ccc(C#N)cc2)CC(C(F)(F)F)=NN1` (centres undefined), the Activity with Rattus norvegicus [1] and with Rattus norvegicus [2] was below 10% in each case.
Regarding `CC1(C(=O)Nc2ccc([N+](=O)[O-])c(C(F)(F)F)c2)CC(c2ccc(F)cc2)=NN1` (centres undefined), the Activity with Rattus norvegicus [1] is given as below 10%; with Rattus norvegicus [2], 18%.
In the case of `CCN1N=C(C)CC1(C)C(=O)Nc1ccc(C#N)c(C(F)(F)F)c1` (centres undefined), the Activity in the test on Rattus norvegicus [1] came to 18%; in the test on Rattus norvegicus [2], 55%.
`CC(C)(C)C1=NNC(C)(C(=O)Nc2ccc(C#N)c(C(F)(F)F)c2)C1` (centres undefined): the Activity in the test on Rattus norvegicus [1] is given as below 10%; in the test on Rattus norvegicus [2], 36%.
The like results for `N#Cc1ccc(NC(=O)C2(C(F)(F)F)CC(C(F)(F)F)=NN2)cc1C(F)(F)F` (centres undefined) were, in that order, 13% and 37%.
As to `CCCC1=NNC(C)(C(=O)Nc2ccc(C#N)c(C(F)(F)F)c2)C1` (centres undefined), the Activity in the test on Rattus norvegicus [1] and in the test on Rattus norvegicus [2] was below 10% throughout.
On to `CC(=O)Nc1ccc(CC2=NNC(C)(C(=O)Nc3ccc(C#N)c(C(F)(F)F)c3)C2)cc1` (centres undefined), for which the Activity was 24% in the test with Rattus norvegicus [1] and 51% with Rattus norvegicus [2].
The like results for `CC(=O)Nc1ccc(C2=NNC(C)(C(=O)Nc3ccc(C#N)c(C(F)(F)F)c3)C2)cc1` (centres undefined) were, in that order, 16% and 57%.
For `CC(=O)Nc1ccc(C2=NNC(C)(C(=O)Nc3ccc(Cl)c(C(F)(F)F)c3)C2)cc1` (centres undefined), the Activity with Rattus norvegicus [1] is on record as below 10%; with Rattus norvegicus [2], 17%.
